# Source: ChEMBL document CHEMBL3244252, “Adriamycin analogues. 3. Synthesis of N-alkylated anthracyclines with enhanced efficacy and reduced cardiotoxicity” (J Med Chem, 1979)
# Legend:
# L1210 [1] = assay: Inhibition of RNA synthesis in mouse L1210 cells; format: functional; settings: read-out: ED50 (the source's name)
# Summary of the method: (§1)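 L1210 leukemia cells. Drugs were first dissolved in Me2SO to a final 1% Me2SO in the assay medium. Inhibition of DNA and RNA synthesis was measured separately and reported as ED50 (50% inhibitory dose, μM). Selectivity is the ratio of the DNA ED50 to the RNA ED50.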
# Calf thymus DNA = assay: Binding affinity to calf thymus DNA assessed as change in melting temperature; format: nucleic-acid assay; settings: Bos taurus
# Summary of the method: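 Drug first dissolved in Me2SO to a final 5% Me2SO in the assay medium. DNA binding is read as the shift in DNA melting temperature (ΔTm). ΔTm below 1 is taken as insignificant binding.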
# L1210 [2] = assay: Selectivity ratio of ED50 for inhibition of DNA synthesis in mouse L1210 cells to ED50 for inhibition of RNA synthesis in mouse L1210 cells; format: functional; summary of the method: as §1
# P388 [3] = assay: Antitumor activity against mouse P388 cells allografted in CDF/BDF mouse assessed as survival time at 6.25 mg/kg, ip administered as qd for 1 to 9 days relative to control; format: functional; settings: route intraperitoneal
# L1210 [4] = assay: Inhibition of DNA synthesis in mouse L1210 cells; format: functional; settings: read-out: ED50 (the source's name); summary of the method: as §1
# Salmonella typhimurium [5] = assay: Mutagenicity in Salmonella typhimurium TA98 assessed as number of revertants by Ames test in presence of microsomal activation; format: toxicity, organism-based; settings: salmonella enterica subsp. enterica serovar typhimurium
# Summary of the method: (§2)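 Ames plate test using Salmonella typhimurium tester strain TA98. Compounds were tested over dose ranges of 0-20 to 0-100 µg/plate, depending on the compound, and the toxicity level per plate was noted. Mutagenicity is expressed as revertants produced per nmol of compound.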
# Salmonella typhimurium [6] = assay: Mutagenicity in Salmonella typhimurium TA98 assessed as number of revertants by Ames test in absence of microsomal activation; format: toxicity, organism-based; settings: salmonella enterica subsp. enterica serovar typhimurium; summary of the method: as §2
# P388 [7] = assay: Antitumor activity against mouse P388 cells allografted in CDF/BDF mouse assessed as survival time at 12.5 mg/kg, ip administered as qd for 1 to 9 days relative to control; format: functional; settings: route intraperitoneal
# P388 [8] = assay: Antitumor activity against mouse P388 cells allografted in CDF/BDF mouse assessed as survival time at 25 mg/kg, ip administered as qd on day 5, 9, 13; format: functional; settings: route intraperitoneal
# Rattus norvegicus = organism: Rattus norvegicus; assay: Cardiotoxicity in rat assessed as minimum cumulative cardiotoxic dose by Zbinden test; format: toxicity, organism-based; settings: in vivo
# Summary of the method: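 Zbinden cardiotoxicity assay in rats. Drug was given cumulatively, with ECG monitoring. Value is the minimum total dose (mg/kg) that causes significant ECG alterations.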
# Salmonella typhimurium [9] = assay: Toxicity in Salmonella typhimurium TA98 assessed as concentration required to cause mortality per plate; format: organism-based; settings: salmonella enterica subsp. enterica serovar typhimurium
# Summary of the method: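 Ames plate test with Salmonella typhimurium tester strain TA98. Compounds were tested over ranges from 0–20 up to 0–100 µg/plate, depending on compound. The toxicity level is reported in µg/plate.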
# P388 [10] = assay: Antitumor activity against mouse P388 cells allografted in CDF/BDF mouse assessed as survival time at 3.13 mg/kg, ip administered as qd for 1 to 9 days relative to control; format: functional; settings: route intraperitoneal
# P388 [11] = assay: Antitumor activity against mouse P388 cells allografted in CDF/BDF mouse assessed as survival time at 1.56 mg/kg, ip administered as qd for 1 to 9 days relative to control; format: functional; settings: route intraperitoneal
# P388 [12] = assay: Antitumor activity against mouse P388 cells allografted in CDF/BDF mouse assessed as survival time at 18 mg/kg, ip administered as qd on day 5, 9, 13; format: functional; settings: route intraperitoneal
# P388 [13] = assay: Antitumor activity against mouse P388 cells allografted in CDF/BDF mouse assessed as survival time at 18.8 mg/kg, ip administered as qd on day 5, 9, 13; format: functional; settings: route intraperitoneal
# P388 [14] = assay: Antitumor activity against ip dosed mouse P388 cells allografted in CDF/BDF mouse assessed as survival time administered as qd for 1 to 9 days relative to control; format: functional
# P388 [15] = assay: Antitumor activity against mouse P388 cells allografted in CDF/BDF mouse assessed as survival time at 8 mg/kg, ip administered as qd on day 5, 9, 13; format: functional; settings: route intraperitoneal
# P388 [16] = assay: Antitumor activity against mouse P388 cells allografted in CDF/BDF mouse assessed as survival time at 0.78 mg/kg, ip administered as qd for 1 to 9 days relative to control; format: functional; settings: route intraperitoneal
# P388 [17] = assay: Antitumor activity against mouse P388 cells allografted in CDF/BDF mouse assessed as survival time at 4 mg/kg, ip administered as qd for 1 to 9 days relative to control; format: functional; settings: route intraperitoneal
# P388 [18] = assay: Antitumor activity against mouse P388 cells allografted in CDF/BDF mouse assessed as survival time at 37.5 mg/kg, ip administered as qd on day 5, 9, 13; format: functional; settings: route intraperitoneal
# P388 [19] = assay: Antitumor activity against mouse P388 cells allografted in CDF/BDF mouse assessed as survival time at 3.12 mg/kg, ip administered as qd for 1 to 9 days relative to control; format: functional; settings: route intraperitoneal
smiles,measurement,setting,value
COc1cccc2c1C(=O)c1c(O)c3c(c(O)c1C2=O)C[C@@](O)(C(=O)CO)C[C@@H]3O[C@H]1C[C@H](N(Cc2ccccc2)Cc2ccccc2)[C@H](O)[C@H](C)O1.Cl,EC50,L1210 [1],4800 nM
same,ΔTm,Calf thymus DNA,0 °C
same,Ratio ED50,L1210 [2],22.8
same,T/C,P388 [3],175%
same,EC50,L1210 [4],110000 nM
COc1cccc2c1C(=O)c1c(O)c3c(c(O)c1C2=O)C[C@@](O)(C(C)O)C[C@@H]3O[C@H]1C[C@H](N(Cc2ccccc2)Cc2ccccc2)[C@H](O)[C@H](C)O1.Cl (stereo partly specified),EC50,L1210 [1],7600 nM
same,ΔTm,Calf thymus DNA,0.6 °C
same,Ratio ED50,L1210 [2],29.1
same,Activity,Salmonella typhimurium [5],0.5 nmol⁻¹
same,Activity,Salmonella typhimurium [6],Non-toxic
same,T/C,P388 [7],231%
same,T/C,P388 [8],183%
same,EC50,L1210 [4],220000 nM
COc1cccc2c1C(=O)c1c(O)c3c(c(O)c1C2=O)C[C@@](O)(C(C)=O)C[C@@H]3O[C@H]1C[C@H](N(C)C)[C@H](O)[C@H](C)O1.Cl,EC50,L1210 [1],64 nM
same,Ratio ED50,L1210 [2],10.4
same,Activity,Salmonella typhimurium [5],0 nmol⁻¹
same,Activity,Salmonella typhimurium [6],Non-toxic
same,EC50,L1210 [4],670 nM
same,MTC,Rattus norvegicus,11 mg/kg
same,Activity,Salmonella typhimurium [9],20 µg
COc1cccc2c1C(=O)c1c(O)c3c(c(O)c1C2=O)C[C@@](O)(C(=O)CO)C[C@@H]3O[C@H]1C[C@H](N(C)C)[C@H](O)[C@H](C)O1.Cl,EC50,L1210 [1],120 nM
same,ΔTm,Calf thymus DNA,17.5 °C
same,Ratio ED50,L1210 [2],5.2
same,Activity,Salmonella typhimurium [5],1 nmol⁻¹
same,Activity,Salmonella typhimurium [6],Non-toxic
same,EC50,L1210 [4],620 nM
same,MTC,Rattus norvegicus,6 mg/kg
same,Activity,Salmonella typhimurium [9],20 µg
CCN(CC)[C@H]1C[C@H](O[C@H]2C[C@](O)(C(=O)CO)Cc3c(O)c4c(c(O)c32)C(=O)c2c(OC)cccc2C4=O)O[C@@H](C)[C@H]1O.Cl,EC50,L1210 [1],210 nM
same,ΔTm,Calf thymus DNA,14.6 °C
same,Ratio ED50,L1210 [2],3.3
same,EC50,L1210 [4],700 nM
same,T/C,P388 [10],171%
COc1cccc2c1C(=O)c1c(O)c3c(c(O)c1C2=O)C[C@@](O)(C(O)CO)C[C@@H]3O[C@H]1C[C@H](N2CCCCC2)[C@H](O)[C@H](C)O1.Cl (stereo partly specified),EC50,L1210 [1],100 nM
same,ΔTm,Calf thymus DNA,12.5 °C
same,Ratio ED50,L1210 [2],7.2
same,T/C,P388 [11],157%
same,T/C,P388 [12],143%
same,EC50,L1210 [4],720 nM
COc1cccc2c1C(=O)c1c(O)c3c(c(O)c1C2=O)C[C@@](O)(C(=O)CO)C[C@@H]3O[C@H]1C[C@H](NCc2ccccc2)[C@H](O)[C@H](C)O1.Cl,EC50,L1210 [1],90 nM
same,ΔTm,Calf thymus DNA,11.3 °C
same,Ratio ED50,L1210 [2],7.2
same,EC50,L1210 [4],650 nM
same,T/C,P388 [13],190%
same,T/C,P388 [10],185%
CCCCCCCCCCN(CCCCCCCCCC)[C@H]1C[C@H](O[C@H]2C[C@](O)(C(C)=O)Cc3c(O)c4c(c(O)c32)C(=O)c2c(OC)cccc2C4=O)O[C@@H](C)[C@H]1O.Cl,EC50,L1210 [1],130000 nM
same,ΔTm,Calf thymus DNA,0.1 °C
same,Ratio ED50,L1210 [2],2.1
same,EC50,L1210 [4],280000 nM
same,T/C,P388 [14],<125%
COc1cccc2c1C(=O)c1c(O)c3c(c(O)c1C2=O)C[C@@](O)(C(C)=O)C[C@@H]3O[C@H]1C[C@H](N)[C@H](O)[C@H](C)O1 [DAUNORUBICIN],EC50,L1210 [1],330 nM
same,T/C,P388 [15],132%
same,Activity,Salmonella typhimurium [5],100 nmol⁻¹
same,EC50,L1210 [4],660 nM
same,MTC,Rattus norvegicus,14 mg/kg
same,Activity,Salmonella typhimurium [9],5 µg
same,T/C,P388 [16],160%
CCN(CC)[C@H]1C[C@H](O[C@H]2C[C@](O)(C(C)=O)Cc3c(O)c4c(c(O)c32)C(=O)c2c(OC)cccc2C4=O)O[C@@H](C)[C@H]1O.Cl,EC50,L1210 [1],130 nM
same,ΔTm,Calf thymus DNA,13.6 °C
same,Ratio ED50,L1210 [2],5.2
same,EC50,L1210 [4],670 nM
same,T/C,P388 [17],178%
CCCCCCCCCCN[C@H]1C[C@H](O[C@H]2C[C@](O)(C(C)=O)Cc3c(O)c4c(c(O)c32)C(=O)c2c(OC)cccc2C4=O)O[C@@H](C)[C@H]1O.Cl,EC50,L1210 [1],2600 nM
same,ΔTm,Calf thymus DNA,7 °C
same,Ratio ED50,L1210 [2],1.3
same,EC50,L1210 [4],3300 nM
same,T/C,P388 [14],<125%
COc1cccc2c1C(=O)c1c(O)c3c(c(O)c1C2=O)C[C@@](O)(C(O)CO)C[C@@H]3O[C@H]1C[C@H](NCc2ccccc2)[C@H](O)[C@H](C)O1.Cl (stereo partly specified),EC50,L1210 [1],290 nM
same,ΔTm,Calf thymus DNA,7.6 °C
same,Ratio ED50,L1210 [2],4.8
same,T/C,P388 [11],176%
same,T/C,P388 [18],135%
same,EC50,L1210 [4],1400 nM
COc1cccc2c1C(=O)c1c(O)c3c(c(O)c1C2=O)C[C@@](O)(C(C)O)C[C@@H]3O[C@H]1C[C@H](NCc2ccccc2)[C@H](O)[C@H](C)O1.Cl (stereo partly specified),EC50,L1210 [1],320 nM
same,ΔTm,Calf thymus DNA,6.25 °C
same,Ratio ED50,L1210 [2],5.3
same,T/C,P388 [3],221%
same,EC50,L1210 [4],1700 nM
COc1cccc2c1C(=O)c1c(O)c3c(c(O)c1C2=O)C[C@@](O)(C(C)=O)C[C@@H]3O[C@H]1C[C@H](NC(C)C)[C@H](O)[C@H](C)O1.Cl,EC50,L1210 [1],320 nM
same,ΔTm,Calf thymus DNA,10.6 °C
same,Ratio ED50,L1210 [2],3.4
same,T/C,P388 [7],199%
same,EC50,L1210 [4],1100 nM
COc1cccc2c1C(=O)c1c(O)c3c(c(O)c1C2=O)C[C@@](O)(C(C)=O)C[C@@H]3O[C@H]1C[C@H](NCc2ccccc2)[C@H](O)[C@H](C)O1.Cl,EC50,L1210 [1],170 nM
same,ΔTm,Calf thymus DNA,10.2 °C
same,Ratio ED50,L1210 [2],9.4
same,Activity,Salmonella typhimurium [5],0.5 nmol⁻¹
same,T/C,P388 [19],185%
same,Activity,Salmonella typhimurium [6],Non-toxic
same,EC50,L1210 [4],1600 nM
same,T/C,P388 [13],184%
COc1cccc2c1C(=O)c1c(O)c3c(c(O)c1C2=O)C[C@@](O)(C(=O)CO)C[C@@H]3O[C@H]1C[C@H](N2CCCCC2)[C@H](O)[C@H](C)O1.Cl,EC50,L1210 [1],40 nM
same,ΔTm,Calf thymus DNA,15.4 °C
same,Ratio ED50,L1210 [2],17.5
same,Activity,Salmonella typhimurium [5],1 nmol⁻¹
same,Activity,Salmonella typhimurium [6],Non-toxic
same,EC50,L1210 [4],700 nM
same,Activity,Salmonella typhimurium [9],20 µg
same,T/C,P388 [10],190%
COc1cccc2c1C(=O)c1c(O)c3c(c(O)c1C2=O)C[C@@](O)(C(=O)CO)C[C@@H]3O[C@H]1C[C@H](N)[C@H](O)[C@H](C)O1 [DOXORUBICIN],EC50,L1210 [1],580 nM
same,T/C,P388 [15],159%
same,ΔTm,Calf thymus DNA,13.4 °C
same,Ratio ED50,L1210 [2],2.6
same,EC50,L1210 [4],1500 nM
same,MTC,Rattus norvegicus,11 mg/kg
same,T/C,P388 [16],197%
